Laboratory results published in PMC5363680 (Molecular Therapy. Nucleic Acids, 2017).

Key:
[1] = test system: U87 cells; assay: LDH leakage; format: cell-based, human; conditions: reduced serum media, 6 hr, complexes and free peptide at a higher concentration
Method in brief: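 U87 cells grown 24 hr in serum-containing medium, then switched to serum-free conditions: medium removed and complexes or free peptide added, diluted 1:10 in medium. Controls were untreated cells, 0.1% Triton X-100 and cell-free wells. After 6 hr at 37°C, 5% CO2, LDH activity (CytoTox-ONE) was measured per kit protocol and normalized to controls.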

[2] = test system: U87 cells; assay: Neutral red lyso-toxicity assay, serum-free conditions; format: cell-based, human; conditions: reduced serum media, 6 hr, CPP and CPP/siRNA complexes at higher concentrations
Method in brief: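 U87 cells grown 24 hr in serum-containing medium, then medium replaced by complexes or peptide diluted 1:10 in reduced-serum medium. Controls were untreated cells, 10 μM chloroquine and cell-free wells. Neutral red dye added and incubated 6 hr at 37°C, 5% CO2. Cells then washed with PBS, detection solution added for 10 min, absorbance read at 540 nm and normalized to controls.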

[3] = molecular target: Proteinase K (Parengyodontium album, UniProt P06873); assay: Proteinase K degradation of CPP/siRNA complexes, PicoGreen read-out; format: in vitro ADME; conditions: PF6 at MR10, same charge ratio as other CPPs
[4] = molecular target: proteinase (Parengyodontium album, UniProt P06873); assay: Coincubation of CPP with proteinase, peptide fragments by UPLC; format: in vitro ADME; conditions: coincubation of CPP with the enzyme, 2 hr at 37°C, data not shown
[5] = test system: luc2 gene in U87 MG-luc2 cells; assay: luc2 gene downregulation after CPP-mediated siRNA delivery; format: cell-based, human; conditions: MR30, 25 nM siRNA, 10% FBS media, 24 hr post treatment

Chain of proteinase (P06873 106-384): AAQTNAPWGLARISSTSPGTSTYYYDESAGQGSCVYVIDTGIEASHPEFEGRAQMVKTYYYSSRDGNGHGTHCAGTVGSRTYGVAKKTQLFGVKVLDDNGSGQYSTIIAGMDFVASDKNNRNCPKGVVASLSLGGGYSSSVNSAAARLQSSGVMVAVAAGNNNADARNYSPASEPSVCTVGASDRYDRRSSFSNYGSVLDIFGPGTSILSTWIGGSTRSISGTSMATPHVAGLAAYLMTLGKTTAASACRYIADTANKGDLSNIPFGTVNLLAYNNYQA
Chain of Proteinase K (P06873 106-384): as above

Substance: Stearyl-AGYLLGKINLKALAALAKKIL-NH2 [PF6]
- LDH leakage [1]: led to LDH leakage
- Neutral red assay (lyso-toxicity) [2]: showed toxic and/or buffering effects
- stability to proteinase, times higher than with other tested CPPs [3]: 10–20 times
- degradation of CPP by the proteinase [4]: lack of a considerable increase of detectable peptide fragments
- downregulation of luc2 gene at MR30 [5]: 80%
